This is an account of results in ChEMBL document CHEMBL4004830 (J Med Chem, 2017).

Experiment [1] concerns the target Cyclin-dependent kinase 1/cyclin B1 (Homo sapiens) (UniProt P06493+P14635). Nature of the experiment: (§1) Inhibition of CDK1/cyclin B (unknown origin) in presence of [gamma-33P]-ATP […]. The format is protein-complex assay.
The target in experiment [2] is CDK2/Cyclin A2 (Homo sapiens) (UniProt P24941+P20248). Nature of the experiment: (§2) Inhibition of CDK2/cyclin A (unknown origin) in presence of [gamma-33P]-ATP […]. The format is protein-complex assay.
In experiment [3] the target is Cyclin-dependent kinase 7/ cyclin H (Homo sapiens) (UniProt P51946+P50613). In words: (§3) Inhibition of CDK7/cyclin H (unknown origin) in presence of [gamma-33P]-ATP […]. The class given is protein-complex assay.
For another experiment, the target named is CDK9/cyclin T1 (Homo sapiens, UniProt P50750). Nature of the experiment: Inhibition of CDK9/cyclin T1 (unknown origin) in presence of [gamma-33P]-ATP […]. The class given is protein-complex assay. The note with it: read-out: Ki(app).
CDK9/cyclin T1, sequence (O60563 whole entry): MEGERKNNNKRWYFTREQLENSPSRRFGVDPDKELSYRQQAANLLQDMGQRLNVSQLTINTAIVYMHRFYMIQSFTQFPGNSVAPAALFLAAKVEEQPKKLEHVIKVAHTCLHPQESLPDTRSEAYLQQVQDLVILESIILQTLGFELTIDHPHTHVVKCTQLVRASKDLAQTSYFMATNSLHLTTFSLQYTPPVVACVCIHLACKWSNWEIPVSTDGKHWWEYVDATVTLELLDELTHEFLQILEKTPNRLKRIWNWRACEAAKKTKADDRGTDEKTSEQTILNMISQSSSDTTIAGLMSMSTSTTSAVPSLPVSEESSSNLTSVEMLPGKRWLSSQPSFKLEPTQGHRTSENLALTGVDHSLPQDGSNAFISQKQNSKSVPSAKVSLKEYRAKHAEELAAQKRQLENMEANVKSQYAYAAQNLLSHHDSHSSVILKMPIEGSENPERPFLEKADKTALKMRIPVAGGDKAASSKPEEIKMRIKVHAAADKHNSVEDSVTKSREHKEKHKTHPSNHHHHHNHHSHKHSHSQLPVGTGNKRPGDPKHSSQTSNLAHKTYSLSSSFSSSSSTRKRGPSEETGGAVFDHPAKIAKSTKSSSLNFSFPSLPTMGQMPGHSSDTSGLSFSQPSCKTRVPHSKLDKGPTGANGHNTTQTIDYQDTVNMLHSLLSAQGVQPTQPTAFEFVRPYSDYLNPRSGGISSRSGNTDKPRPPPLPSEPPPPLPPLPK
CDK9/cyclin T1, sequence (P50750 whole entry): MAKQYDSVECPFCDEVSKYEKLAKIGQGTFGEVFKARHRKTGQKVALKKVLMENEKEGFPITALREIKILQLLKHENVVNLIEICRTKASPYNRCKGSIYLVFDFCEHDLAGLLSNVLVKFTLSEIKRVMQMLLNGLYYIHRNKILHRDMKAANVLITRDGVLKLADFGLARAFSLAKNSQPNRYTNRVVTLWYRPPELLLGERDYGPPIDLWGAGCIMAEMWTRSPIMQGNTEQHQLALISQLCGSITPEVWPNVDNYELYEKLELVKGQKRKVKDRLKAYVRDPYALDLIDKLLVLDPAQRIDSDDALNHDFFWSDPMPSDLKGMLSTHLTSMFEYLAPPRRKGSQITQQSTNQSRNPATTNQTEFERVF
For experiment [4], the system named is MV4-11. In words: Growth inhibition of human MV4-11 cells after 72 hrs by resazurin assay. The class given is functional. As to conditions: MV4-11, 72 h. The essentials:
(§4)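 72 h antiproliferation assay, resazurin read-out for MV4-11 and MTT read-out for MDA-MB-453; values from at least two replicates.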
On the technique in general: Resazurin is reduced to fluorescent resorufin, in cell work by metabolically active cells.

The next experiment has as its system MDA-MB-453. In words: Growth inhibition of human MDA-MB-453 cells after 72 hrs by MTT assay. The format is functional. As to conditions: MDA-MB-453, 72 h. The essentials:
as §4

The target in experiment [5] is Dual specificity tyrosine-phosphorylation-regulated kinase 1A (Rattus norvegicus) (UniProt Q63470). In words: Inhibition of recombinant rat N-terminal GST-tagged DYRK1A (1 to 499 amino acid residues) expressed in Escherichia coli assessed as residual activity at 10 uM.
For experiment [6], the target named is Homeodomain-interacting protein kinase 2 (Homo sapiens) (UniProt Q9H2X6). Nature of the experiment: Inhibition of recombinant human N-terminal His6-tagged HIPK2 (165 to 564 amino acid residues) expressed in baculovirus infected Sf21 insect cells assessed as residual activity at 10 uM.
Homeodomain-interacting protein kinase 2 (Homo sapiens), sequence (Q9H2X6 whole entry, looked up, the tested form may be a part): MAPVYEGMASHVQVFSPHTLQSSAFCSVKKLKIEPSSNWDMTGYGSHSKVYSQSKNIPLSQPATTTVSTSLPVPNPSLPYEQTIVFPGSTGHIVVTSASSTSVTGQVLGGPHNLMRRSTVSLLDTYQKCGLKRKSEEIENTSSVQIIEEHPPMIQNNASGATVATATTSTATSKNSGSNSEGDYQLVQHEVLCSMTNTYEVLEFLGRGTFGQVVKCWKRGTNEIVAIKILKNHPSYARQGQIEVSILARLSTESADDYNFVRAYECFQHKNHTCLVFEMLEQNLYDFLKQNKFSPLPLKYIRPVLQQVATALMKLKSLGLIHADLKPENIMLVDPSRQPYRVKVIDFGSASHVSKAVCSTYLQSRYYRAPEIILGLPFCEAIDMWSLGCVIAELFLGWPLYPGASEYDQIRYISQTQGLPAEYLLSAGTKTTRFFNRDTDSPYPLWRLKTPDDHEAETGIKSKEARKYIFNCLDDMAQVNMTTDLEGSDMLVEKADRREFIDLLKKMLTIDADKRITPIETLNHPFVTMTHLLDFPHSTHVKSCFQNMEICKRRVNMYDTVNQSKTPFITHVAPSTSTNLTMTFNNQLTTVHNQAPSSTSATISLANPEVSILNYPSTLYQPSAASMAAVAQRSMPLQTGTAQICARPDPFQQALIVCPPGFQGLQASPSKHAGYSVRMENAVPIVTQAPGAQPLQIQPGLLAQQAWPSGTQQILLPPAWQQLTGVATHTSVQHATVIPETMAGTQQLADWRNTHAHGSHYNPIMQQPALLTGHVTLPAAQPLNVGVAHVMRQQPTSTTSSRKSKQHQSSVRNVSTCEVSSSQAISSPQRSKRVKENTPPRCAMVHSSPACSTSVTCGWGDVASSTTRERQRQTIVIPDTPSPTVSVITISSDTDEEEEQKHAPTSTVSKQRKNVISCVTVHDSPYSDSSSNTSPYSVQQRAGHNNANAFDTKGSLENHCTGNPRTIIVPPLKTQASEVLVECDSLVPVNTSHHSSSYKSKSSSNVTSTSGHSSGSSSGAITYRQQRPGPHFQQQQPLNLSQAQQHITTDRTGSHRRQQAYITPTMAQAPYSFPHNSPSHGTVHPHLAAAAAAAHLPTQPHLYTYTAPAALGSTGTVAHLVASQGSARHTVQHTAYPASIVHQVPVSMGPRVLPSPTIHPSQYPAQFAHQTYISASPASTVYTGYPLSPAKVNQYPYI
Experiment [7] concerns the target Dual specificity tyrosine-phosphorylation-regulated kinase 1B (Homo sapiens) (UniProt Q9Y463). In words: Inhibition of DYRK1B (unknown origin) assessed as residual activity at 10 uM.
For experiment [8], the target named is Cyclin-dependent kinase 4/cyclin D1 (Homo sapiens, UniProt P11802). Nature of the experiment: Inhibition of CDK4/cyclin D1 (unknown origin) in presence of [gamma-33P]-ATP […]. The class given is protein-complex assay. As to conditions: read-out: Ki(app).
The next experiment concerns the target CDK6/cyclin D3 (Homo sapiens, UniProt Q00534). Nature of the experiment: Inhibition of CDK6/cyclin D3 (unknown origin) in presence of [gamma-33P]-ATP […]. The class given is protein-complex assay. As to conditions: read-out: Ki(app).
Experiment [9] concerns the target Cyclin-dependent kinase 1/cyclin B1 (Homo sapiens, UniProt P06493). The experiment is described as §1. The class given is protein-complex assay. As to conditions: read-out: Ki(app).
In a further experiment the target is CDK2/Cyclin A2 (Homo sapiens, UniProt P24941). The description is as §2. The format is protein-complex assay. The note with it: read-out: Ki(app).
Experiment [10] concerns the target Cyclin-dependent kinase 7/ cyclin H (Homo sapiens, UniProt P50613). The experiment is described as §3. The format is protein-complex assay. The note with it: read-out: Ki(app).
Experiment [11] concerns MV4-11. Nature of the experiment: Cell cycle arrest in human MV4-11 cells assessed as accumulation at sub-G1 phase at 0.04 uM after 24 hrs by propidium iodide staining based flow cytometry (reference value: 1.99%). The class given is functional. (In general: In flow cytometry, cells or beads pass a laser one at a time.)
Experiment [12] deals with MV4-11. Nature of the experiment: Cell cycle arrest in human MV4-11 cells assessed as accumulation at G1 phase at 0.04 uM after 24 hrs by propidium iodide staining based flow cytometry (reference value: 61.01%). The class given is functional.
The test system of experiment [13] is MV4-11. In words: Cell cycle arrest in human MV4-11 cells assessed as accumulation at S phase at 0.04 uM after 24 hrs by propidium iodide staining based flow cytometry (reference value: 19.07%). The class given is functional.
In experiment [14] the test system is MV4-11. In words: Cell cycle arrest in human MV4-11 cells assessed as accumulation at G2/M phase at 0.04 uM after 24 hrs by propidium iodide staining based flow cytometry (reference value: 17.94%). The class given is functional.
In experiment [15] the test system is MV4-11. In words: Cell cycle arrest in human MV4-11 cells assessed as accumulation at sub-G1 phase at 0.20 uM after 24 hrs by propidium iodide staining based flow cytometry (reference value: 1.99%). The class given is functional.
For experiment [16], the system named is MV4-11. Nature of the experiment: Cell cycle arrest in human MV4-11 cells assessed as accumulation at G1 phase at 0.20 uM after 24 hrs by propidium iodide staining based flow cytometry (reference value: 61.01%). The format is functional.
The test system of experiment [17] is MV4-11. In words: Cell cycle arrest in human MV4-11 cells assessed as accumulation at S phase at 0.20 uM after 24 hrs by propidium iodide staining based flow cytometry (reference value: 19.07%). The class given is functional.
For experiment [18], the system named is MV4-11. Nature of the experiment: Cell cycle arrest in human MV4-11 cells assessed as accumulation at G2/M phase at 0.20 uM after 24 hrs by propidium iodide staining based flow cytometry (reference value: 17.94%). The class given is functional.
The subject of experiment [19] is MV4-11. In words: Cell cycle arrest in human MV4-11 cells assessed as accumulation at sub-G1 phase at 0.40 uM after 24 hrs by propidium iodide staining based flow cytometry (reference value: 1.99%). The class given is functional.
Experiment [20] has as its system MV4-11. In words: Cell cycle arrest in human MV4-11 cells assessed as accumulation at G1 phase at 0.40 uM after 24 hrs by propidium iodide staining based flow cytometry (reference value: 61.01%). The format is functional.
The test system of experiment [21] is MV4-11. In words: Cell cycle arrest in human MV4-11 cells assessed as accumulation at S phase at 0.40 uM after 24 hrs by propidium iodide staining based flow cytometry (reference value: 19.07%). The class given is functional.
Experiment [22] relates to MV4-11. Nature of the experiment: Cell cycle arrest in human MV4-11 cells assessed as accumulation at G2/M phase at 0.40 uM after 24 hrs by propidium iodide staining based flow cytometry (reference value: 17.94%). The format is functional.
The test system of experiment [23] is MV4-11. In words: Cell cycle arrest in human MV4-11 cells assessed as accumulation at G1 phase after 24 hrs by propidium iodide staining based flow cytometry. The format is functional.
The species named for a further experiment is Homo sapiens. Nature of the experiment: Inhibition of SGK (unknown origin) assessed as residual activity at 10 uM; values are per cent of control.
Experiment [24] deals with Dual specificity tyrosine-phosphorylation-regulated kinase 1B (Homo sapiens) (UniProt Q9Y463). In words: Inhibition of DYRK1B (unknown origin) assessed as residual activity at 10 uM; values are per cent of control.
Dual specificity tyrosine-phosphorylation-regulated kinase 1B (Homo sapiens), sequence (Q9Y463 whole entry, looked up): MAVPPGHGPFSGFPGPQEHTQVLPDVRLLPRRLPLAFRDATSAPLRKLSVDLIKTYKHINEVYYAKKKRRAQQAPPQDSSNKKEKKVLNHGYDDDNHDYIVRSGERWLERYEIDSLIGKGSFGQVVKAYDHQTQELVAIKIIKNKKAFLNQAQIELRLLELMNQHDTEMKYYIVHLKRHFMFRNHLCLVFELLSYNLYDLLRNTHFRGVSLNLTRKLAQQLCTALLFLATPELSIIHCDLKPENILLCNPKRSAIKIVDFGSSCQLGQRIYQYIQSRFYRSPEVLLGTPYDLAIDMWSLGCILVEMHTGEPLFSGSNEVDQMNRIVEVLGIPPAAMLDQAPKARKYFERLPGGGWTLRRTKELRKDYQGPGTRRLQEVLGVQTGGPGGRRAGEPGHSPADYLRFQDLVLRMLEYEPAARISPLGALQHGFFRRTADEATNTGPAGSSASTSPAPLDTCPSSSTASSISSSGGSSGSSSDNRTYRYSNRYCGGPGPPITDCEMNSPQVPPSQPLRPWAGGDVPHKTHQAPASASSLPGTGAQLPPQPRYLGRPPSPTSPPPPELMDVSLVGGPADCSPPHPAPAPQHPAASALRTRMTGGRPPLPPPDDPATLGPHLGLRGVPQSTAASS
In experiment [25] the target is Serine/threonine-protein kinase pim-1 (Homo sapiens) (UniProt P11309). Nature of the experiment: Inhibition of recombinant full-length human N-terminal GST-tagged Pim-1 expressed in Escherichia coli assessed as residual activity at 10 uM; values are per cent of control.
Experiment [26] deals with Dual specificity tyrosine-phosphorylation-regulated kinase 1A (Rattus norvegicus) (UniProt Q63470). In words: Inhibition of recombinant rat N-terminal GST-tagged DYRK1A (1 to 499 amino acid residues) expressed in Escherichia coli assessed as residual activity at 10 uM; values are per cent of control.
The target of experiment [27] is MAP kinase-interacting serine/threonine-protein kinase 2 (Homo sapiens) (UniProt Q9HBH9). In words: Inhibition of recombinant full-length human N-terminal His6-tagged Mnk2 expressed in baculovirus infected Sf21 insect cells assessed as residual activity at 10 uM; values are per cent of control.
MAP kinase-interacting serine/threonine-protein kinase 2 (Homo sapiens), sequence (Q9HBH9 whole entry, looked up, the tested form may be a part): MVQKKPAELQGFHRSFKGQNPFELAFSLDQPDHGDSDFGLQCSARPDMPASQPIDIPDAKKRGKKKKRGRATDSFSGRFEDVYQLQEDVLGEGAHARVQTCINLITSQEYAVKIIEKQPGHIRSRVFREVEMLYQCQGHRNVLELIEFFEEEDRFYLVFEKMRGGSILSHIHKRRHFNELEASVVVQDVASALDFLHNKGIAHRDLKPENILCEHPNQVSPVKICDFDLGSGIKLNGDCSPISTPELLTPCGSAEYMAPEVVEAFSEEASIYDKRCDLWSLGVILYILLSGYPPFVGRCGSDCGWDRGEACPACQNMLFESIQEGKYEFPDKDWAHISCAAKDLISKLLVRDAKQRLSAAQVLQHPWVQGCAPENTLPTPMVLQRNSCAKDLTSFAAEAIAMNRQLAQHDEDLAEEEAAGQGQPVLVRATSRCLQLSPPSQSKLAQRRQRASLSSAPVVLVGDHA
Experiment [28] addresses Death-associated protein kinase 1 (Homo sapiens) (UniProt P53355). In words: Inhibition of recombinant human N-terminal GST-tagged DAPK1 (1 to 296 amino acid residues) expressed in baculovirus infected Sf21 cells assessed as residual activity at 10 uM; values are per cent of control.
Experiment [29] has as its target Receptor-type tyrosine-protein kinase FLT3 (Homo sapiens) (UniProt P36888). In words: Inhibition of recombinant human N-terminal GST-tagged Flt3 (564 to end amino acid residues) expressed in baculovirus infected Sf21 insect cells assessed as residual activity at 10 uM; values are per cent of control.
In experiment [30] the target is Vascular endothelial growth factor receptor 3 (Homo sapiens) (UniProt P35916). In words: Inhibition of recombinant human N-terminal GST-tagged Flt4 (800 to end amino acid residues) expressed in baculovirus infected Sf21 insect cells assessed as residual activity at 10 uM; values are per cent of control.
Experiment [31] concerns the target Fibroblast growth factor receptor 1 (Homo sapiens) (UniProt P11362). In words: Inhibition of recombinant human N-terminal GST-tagged FGFR1 (456 to 765 amino acid residues) expressed in baculovirus infected Sf21 insect cells assessed as residual activity at 10 uM; values are per cent of control.
Experiment [32] addresses Homeodomain-interacting protein kinase 2 (Homo sapiens) (UniProt Q9H2X6). Nature of the experiment: Inhibition of recombinant human N-terminal His6-tagged HIPK2 (165 to 564 amino acid residues) expressed in baculovirus infected Sf21 insect cells assessed as residual activity at 10 uM; values are per cent of control.

pKi: −log10 of the molar value. Calls of active or inactive are those of the source. No cut-off for these calls is given here. Some results are limits rather than exact numbers.

Cyclin-dependent kinase 1/cyclin B1, sequence (P06493 whole entry): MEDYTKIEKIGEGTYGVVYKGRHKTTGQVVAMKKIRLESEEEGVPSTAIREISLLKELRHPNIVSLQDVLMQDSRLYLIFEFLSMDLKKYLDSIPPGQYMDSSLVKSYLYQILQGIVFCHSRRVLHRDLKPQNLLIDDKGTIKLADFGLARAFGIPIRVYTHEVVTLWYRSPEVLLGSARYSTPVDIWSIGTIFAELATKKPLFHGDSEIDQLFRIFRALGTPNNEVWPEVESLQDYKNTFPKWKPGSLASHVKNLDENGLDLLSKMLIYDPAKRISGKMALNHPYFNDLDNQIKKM
Cyclin-dependent kinase 1/cyclin B1, sequence (P14635 whole entry, further chain): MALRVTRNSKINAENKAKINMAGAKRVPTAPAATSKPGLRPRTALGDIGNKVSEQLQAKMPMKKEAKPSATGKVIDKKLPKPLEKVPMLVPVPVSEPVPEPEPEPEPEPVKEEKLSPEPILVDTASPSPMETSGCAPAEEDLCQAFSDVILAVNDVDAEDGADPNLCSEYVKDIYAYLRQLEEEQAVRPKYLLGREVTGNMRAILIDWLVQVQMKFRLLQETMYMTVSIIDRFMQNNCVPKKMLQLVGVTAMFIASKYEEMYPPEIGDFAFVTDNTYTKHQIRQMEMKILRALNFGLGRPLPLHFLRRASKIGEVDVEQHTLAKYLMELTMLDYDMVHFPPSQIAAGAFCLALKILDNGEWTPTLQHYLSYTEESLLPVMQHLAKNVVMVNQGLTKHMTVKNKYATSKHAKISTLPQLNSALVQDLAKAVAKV
Cyclin-dependent kinase 7/ cyclin H, sequence (P51946 whole entry): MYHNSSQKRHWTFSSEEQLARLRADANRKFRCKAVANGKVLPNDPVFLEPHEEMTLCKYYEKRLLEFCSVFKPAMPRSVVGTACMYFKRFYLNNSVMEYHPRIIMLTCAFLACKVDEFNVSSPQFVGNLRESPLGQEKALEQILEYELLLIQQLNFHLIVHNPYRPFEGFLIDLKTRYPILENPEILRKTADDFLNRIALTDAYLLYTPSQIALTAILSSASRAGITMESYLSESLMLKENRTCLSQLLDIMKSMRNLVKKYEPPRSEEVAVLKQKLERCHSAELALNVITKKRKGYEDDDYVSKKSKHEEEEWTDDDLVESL
Cyclin-dependent kinase 7/ cyclin H, sequence (P50613 whole entry): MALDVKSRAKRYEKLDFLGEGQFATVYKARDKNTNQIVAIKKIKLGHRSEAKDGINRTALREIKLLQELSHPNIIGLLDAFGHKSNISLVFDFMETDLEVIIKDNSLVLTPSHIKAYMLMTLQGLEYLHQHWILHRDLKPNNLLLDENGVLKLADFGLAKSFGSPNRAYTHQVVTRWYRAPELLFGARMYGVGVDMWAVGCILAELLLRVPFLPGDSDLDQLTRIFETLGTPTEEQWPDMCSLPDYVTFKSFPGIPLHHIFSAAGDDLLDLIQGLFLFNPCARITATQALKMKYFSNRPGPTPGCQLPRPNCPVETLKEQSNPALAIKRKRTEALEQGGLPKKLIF

`Cc1nc(Nc2ccccc2)sc1-c1ccnc(Nc2ccc(N3CCN(C)CC3)cn2)n1`: the “Ki(app)” value in experiment [1], in experiment [2] and in [3] was “inactive” in each case. Further, the pKi – broadly, −log10 of the Ki, conventionally taken in molar units – on CDK9/cyclin T1 was under 5.30. Also, the concentration for 50% growth inhibition (GI50) (as a rule, the concentration that inhibits growth by half) in the experiment with MV4-11 [4] was found to be 508 nM; in the experiment with MDA-MB-453, 494 nM.
For the molecule `Cc1nc(NC2CCCC2)sc1-c1nc(Nc2ccc(N3CCC(N(C)C)CC3)cn2)ncc1F`, the “Ki(app)” value in experiment [1] and in [3] was “inactive” in each case. The results for the GI50 with MV4-11 [4] and in the experiment with MDA-MB-453 were 454 nM and 356 nM, respectively. For the same molecule, the inhibition entry in experiment [5], in [6] and in experiment [7] was “Active” each time.
As to `Cc1nc(N(C2CCCC2)C2CCCC2)sc1-c1ccnc(Nc2ccc(N3CCNCC3)cn2)n1`, the pKi is 7.15 in experiment [8]; 6.27 at CDK6/cyclin D3; under 5.30 in experiment [9]; under 5.30 at CDK2/Cyclin A2; under 5.30 in [10]; under 5.30 on CDK9/cyclin T1. For the same molecule, the GI50 was found to be 714 nM in the experiment with MV4-11 [4] and 373 nM with MDA-MB-453.
For the molecule `Cc1nc(NC2CCCC2)sc1-c1ccnc(Nc2ccc(N3CCNCC3)cn2)n1`, the pKi in experiment [9] is under 5.30; at CDK2/Cyclin A2 it was under 5.30; in experiment [10], 5.96. For the same molecule, the GI50 in the experiment on MV4-11 [4] worked out at 23 nM; in the experiment with MDA-MB-453, 70 nM. Also, the Activity is on record as 6.3% in the experiment with MV4-11 [11]; 64.05% in the experiment on MV4-11 [12]; 17.01% in the experiment with MV4-11 [13]; 12.73% in the experiment with MV4-11 [14]; 4.23% in the experiment on MV4-11 [15]; 72.09% in the experiment with MV4-11 [16]. The Activity with MV4-11 [17] is given as 13.52%; in the experiment with MV4-11 [18], 9.96%; in the experiment with MV4-11 [19], 4.01%; with MV4-11 [20], 85 - 85.24%; in the experiment on MV4-11 [21], 5.9%; with MV4-11 [22], 4.7%. Moreover, the Activity entry in the experiment with MV4-11 [23] is “Dose-dependent effect”. In addition, the residual activity (in the experiment listed under Homo sapiens; in experiment [24]; in [25]; in experiment [26]; in experiment [27]; in experiment [28]) was under 10% each time. Further, the residual activity in experiment [29], in [30], in experiment [31] and in [32] was under 10% in each case.
Turning to `Cc1nc(NC2CCCC2)sc1-c1nc(Nc2ccc(N3CCN(C)CC3)cn2)ncc1F`, the pKi is 9.00 in experiment [8]; 8.52 on CDK6/cyclin D3; 5.63 in experiment [9]; 6.99 at CDK2/Cyclin A2; 5.69 in experiment [10]; 6.30 on CDK9/cyclin T1. The values for the GI50 in the experiment with MV4-11 [4] and in the experiment on MDA-MB-453 were 73 nM and 202 nM, respectively. Moreover, the residual activity (in the experiment listed under Homo sapiens; in experiment [24]; in [25]; in experiment [26]; in [27]; in experiment [28]) was under 10% each time. In addition, the residual activity in experiment [29], in experiment [30], in [31] and in [32] was under 10% throughout.
